Source: PubChem BioAssay
SIAE primary: blocks human sialic acid acetylesterase; 370,000 compounds, 0.69% hits; inhibition, % at 9.66 µM; SIAE FP-Rh probe binding, fluorescence polarization; AID 1053197;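 active = inhibition above a cutoff: mean of compounds within the control limits plus 3 SD of those, cut at about 17% in these data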
HTRA1 inh: blocks human HTRA1 serine peptidase; inhibition, % at 5.96 µM; Q92743; 340,000 compounds, 0.5% hits; recombinant HTRA1, FP-rhodamine activity-based probe, fluorescence polarization; in the data active = inhibition above about 36%
rCAG binder: binds r(CAG) RNA repeats. 370,000 compounds, 1.3% hits. inhibition, % at 3 µM. AID 651821. r(CAG) RNA repeat, TO-PRO-1 dye displacement fluorescence;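 active = inhibition above the plate cutoff, the mean of all test compounds on that plate plus 3 SD, cut at about 35% in these data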;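 note: higher means more dye released from RNA so lower well fluorescence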
ABHD4 inh: inhibits mouse alpha/beta hydrolase domain 4. Q8VD66. purified mABHD4, FP-Rh probe fluorescence polarization. inhibition, % at 8.92 µM. 370,000 compounds, 0.54% hits. AID 720543;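 active = inhibition exceeding the mean over every tested compound plus 3 SD, cut at about 30% in these data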
Target sequence (Q8VD66 whole entry, looked up, the tested form may be a part): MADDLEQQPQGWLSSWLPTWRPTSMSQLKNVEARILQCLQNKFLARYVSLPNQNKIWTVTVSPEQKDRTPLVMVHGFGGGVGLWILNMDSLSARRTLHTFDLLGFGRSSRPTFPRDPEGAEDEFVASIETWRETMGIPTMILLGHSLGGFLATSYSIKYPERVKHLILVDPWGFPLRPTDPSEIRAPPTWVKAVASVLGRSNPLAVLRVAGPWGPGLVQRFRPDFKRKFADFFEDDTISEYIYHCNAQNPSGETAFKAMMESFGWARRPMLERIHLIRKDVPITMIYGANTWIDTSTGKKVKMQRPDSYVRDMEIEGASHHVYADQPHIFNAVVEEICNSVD
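Assay system: mABHD4 protein; medium: HEPES pH 7.0, NaCl, Pluronic buffer; dosing: 8.92 µM, single dose; schedule: 45 min + 60 min at 25 °C; signal: FP readout, ex 525 nm / em 598 nm; read-out: normalized percent inhibition of probe labeling; repeats: single replicate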
TCR CD3 inh: blocks the human TCR-CD3 interaction; TAMRA-labeled TCR probe fluorescence, biochemical; inhibition, % at 9.4 µM; 360,000 compounds, 0.37% hits; in the data active = inhibition above about 19%;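 note: recombinant mutant TCR 2C K166C tagged with TAMRA read by polarization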
rCAG bind conf: r(CAG) RNA repeat binding, confirmation | TO-PRO-1 dye displacement fluorescence | 4,300 compounds, 70% hits | AID 652065 | shares compounds with rCAG binder | inhibition, % at 3 µM;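 active = inhibition above a per-plate cutoff, the mean inhibition of sample wells plus 3 SD, cut at about 35% in these data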;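 note: loss of TO-PRO-1 fluorescence as compound displaces dye from 1x1 AA loop RNA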
DNA CAG counter: counter-screen for rCAG RNA binders: DNA CAG dye complex inhibitors | AID 652068 | shares compounds with rCAG binder | 4,300 compounds, 94% hits | inhibition, % at 3 µM | d(CAG) DNA oligo TO-PRO-1 dye displacement, fluorescence;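 active = inhibition above its plate's cutoff, the mean test-well inhibition plus 3 SD, cut at about 4.8% in these data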;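 note: hits displace the dye from DNA and so lower well fluorescence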
Each line names hits and unclear results; the compound was inactive in the other large screens (follow-up assays come after a bar, where shown). Sampled rows, rich in hits. Any-hit rate of the full collection: about 2.5%.

COC(=O)c1c(NS(=O)(=O)Cc2ccccc2)sc2c1CCCC2	rCAG binder 48 | rCAG bind conf 47 | DNA CAG counter 16
O=C(Nc1ccccc1C(=O)O)c1cc(S(=O)(=O)NCc2ccccc2)ccc1Cl	rCAG binder 49.0 | rCAG bind conf 39.4 | DNA CAG counter 6.5
CCc1cccc(CC)c1NC(=O)C(CC)Sc1nc2ccsc2c(=O)n1CCC(=O)O (stereo unspecified)	none
Cn1c(SCC(=O)Nc2ccc(N3CCOCC3)cc2)nnc1-c1ccco1	none
COC(=O)c1c(C)[nH]c(O)c1C=Nc1ccc(C(C)C)cc1	none
CC(=O)NS(=O)(=O)c1ccc(N=c2ssc3c2-c2ccc(C)cc2NC3(C)C)cc1	rCAG binder 61 | rCAG bind conf 52 | DNA CAG counter 21
CC(C)(C)OC(=O)N[C@@H](Cc1ccccc1)C(=O)NCC1CCC(C(=O)O)CC1 (stereo partly specified)	none
NS(=O)(=O)c1ccc(-c2ccc(/C=C3\C(=O)Nc4cc(Cl)ccc43)o2)cc1	rCAG binder 46 | rCAG bind conf inactive | DNA CAG counter 21
CSC1=NSC2=NC(=O)/C(=C\c3ccc(OC(=O)c4ccco4)cc3)C(=N)N12	rCAG binder 38 | rCAG bind conf 43 | DNA CAG counter 13
Cc1ccc2nc(-c3ccc(NC(=O)CSc4nnc(-c5cccc(Cl)c5)n4Cc4ccco4)cc3)sc2c1	rCAG binder 44.8 (no result: HTRA1 inh, TCR CD3 inh) | rCAG bind conf inactive | DNA CAG counter 8.7
COc1cccc(Nc2ccc(-n3ccnc3)nn2)c1	none
Cc1ccc(S(=O)(=O)NC(=O)C2(C)CCN2C(=O)Cc2ccc(C(C)(C)C)cc2)cc1 (stereo unspecified)	rCAG binder 43 (no result: HTRA1 inh) | rCAG bind conf inactive | DNA CAG counter 7.2
CC(C)(C)c1ccc(CC(=O)N2CCC2(C)C(=O)NS(=O)(=O)c2ccc(C#N)cc2)cc1 (stereo unspecified)	none (no result: HTRA1 inh)
CCCCn1c(NC(=O)c2ccccc2Cl)c(C#N)c2nc3ccccc3nc21	rCAG binder 91 | rCAG bind conf 85 | DNA CAG counter 58
CC1CCCC(C)N1CCCNC(=O)c1nn(C)c2c1CSc1ccccc1-2 (stereo unspecified)	none
Cc1cc(C(=O)COC(=O)c2nccnc2N)c(C)n1C	none
O=C(O)CC/C(=C\c1ccc(Cl)c([N+](=O)[O-])c1)c1nc2ccccc2s1	rCAG binder 39 | rCAG bind conf 41 | DNA CAG counter 10
Cc1ccc(C)c(S(=O)(=O)NNC(=O)c2sc(NS(=O)(=O)c3ccccc3)nc2C)c1	rCAG binder 47 | rCAG bind conf inactive | DNA CAG counter 6.4
Cc1noc(NS(=O)(=O)c2ccc(NC(=O)Nc3ccc(Cl)c(Cl)c3)cc2)c1C	rCAG binder 91 | rCAG bind conf 83 | DNA CAG counter 53
COc1ccc(-n2c(NC(=O)c3ccco3)c(C#N)c3nc4ccccc4nc32)cc1	rCAG binder 53 | rCAG bind conf 43 | DNA CAG counter 13
COc1ccc(CN(C)S(=O)(=O)c2nnc(NC(=O)c3cccc(F)c3)s2)cc1OC	rCAG binder 56.6 | rCAG bind conf 60.1 | DNA CAG counter 23.6
CC1CCCCC1NC(=O)C(=O)NCC1CCCO1 (stereo unspecified)	rCAG binder 56 | rCAG bind conf inactive | DNA CAG counter inactive
N#C/C(=N\Nc1cccc([N+](=O)[O-])c1)C(=O)c1ccc(Br)cc1	rCAG binder 76 | rCAG bind conf 87 | DNA CAG counter 52
COC(=O)c1ccccc1NC1=C/C(=N\S(=O)(=O)c2cccs2)c2ccccc2C1=O	none
Cc1ccc(F)c(S(=O)(=O)NC(=O)C2(C)CCN2C(=O)Cc2ccc(C(C)(C)C)cc2)c1 (stereo unspecified)	none (no result: HTRA1 inh)
FC(F)(F)c1ccccc1Cc1c(-c2ccc(Cl)cc2)nc2ccc(Br)cn12	rCAG binder 64 (no result: HTRA1 inh) | rCAG bind conf inactive | DNA CAG counter inactive
Oc1ccc2ccccc2c1C=Nc1ccccc1Br	none
CC(C)(C)N(C=C(Cl)Cl)C(=O)NC1CCCCC1	none
COC(=O)c1sc(-c2ccc(C(C)(C)C)cc2)cc1NC(=O)CCC(=O)O	rCAG binder 72 (no result: HTRA1 inh) | rCAG bind conf 72 | DNA CAG counter 29
